Autophagy mod – alters autophagy in cells. AID 463193. calls only at 10 µM (by protocol). MEF GFP-LC3 puncta imaging; test concentration mostly 10 µM. hit rate 0.98% among 190,000;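 active = percentage of spot-positive cells more than 3 SD above its plate mean, without a fluorescence outlier flag or 80% toxicity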;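 also: spot-positive cell cutoff set from DMSO-treated cells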
L929 necroptosis – L929 zVAD cell death inhibition; hit rate 0.38% among 220,000; viability rescue, % at 10 µM; AID 1377; L929 zVAD necroptosis rescue, ATP luminescence, 24 h; with zVAD 60 µM;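 active = activation, scaled between plate controls, above about 75%, limit read from the data; inactive = activation under that limit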;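 also: 0% = zVAD with DMSO and 100% = DMSO alone without zVAD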
TNF necrop inh – blocks TNF-alpha induced death of Jurkat FADD-/- cells. activation (protection from cell death), % at 10 µM. Jurkat FADD-/- TNF necroptosis rescue, ATP luminescence, 24 h; 0 = TNF only, 100 = no-TNF cells. hit rate 0.068% among 220,000;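 active = activation, meaning protection from cell death, of at least 50% relative to plate controls; inactive = activation below 50%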;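 also: necroptosis triggered by 40 ng/mL TNF-alpha added together with compound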
HSV augment – HSV replication enhancement | HSV replication augmentation in cells, fold increase | maximum fold increase | hit rate 0.005% among 220,000 | AID 1956; in the data active = maximum fold increase above about 1.5; tested in PC3 cells
Furin inh – inhibitors of human furin; hit rate 0.061% among 220,000; P09958; AID 463115; purified furin, fluorogenic substrate cleavage; inhibition, % at 20 µM or 30 µM; in the data active = inhibition above about 25%
Target sequence (P09958 108-714 limits assumed): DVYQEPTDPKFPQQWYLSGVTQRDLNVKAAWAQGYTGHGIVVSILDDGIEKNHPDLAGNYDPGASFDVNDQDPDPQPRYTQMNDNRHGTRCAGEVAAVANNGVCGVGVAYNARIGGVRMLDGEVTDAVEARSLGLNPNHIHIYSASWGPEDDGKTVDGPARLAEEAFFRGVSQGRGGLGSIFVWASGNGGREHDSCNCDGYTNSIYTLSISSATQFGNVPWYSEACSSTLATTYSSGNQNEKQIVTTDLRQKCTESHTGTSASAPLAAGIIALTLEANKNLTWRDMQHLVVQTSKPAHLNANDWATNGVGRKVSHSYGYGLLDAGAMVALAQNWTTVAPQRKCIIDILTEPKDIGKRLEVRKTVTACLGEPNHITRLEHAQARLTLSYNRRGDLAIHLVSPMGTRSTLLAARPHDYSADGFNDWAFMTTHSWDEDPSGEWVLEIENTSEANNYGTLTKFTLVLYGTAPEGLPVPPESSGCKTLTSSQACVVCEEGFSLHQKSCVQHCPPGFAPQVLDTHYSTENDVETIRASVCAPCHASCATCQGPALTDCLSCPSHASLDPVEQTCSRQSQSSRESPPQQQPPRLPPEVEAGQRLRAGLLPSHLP
Dynein cargo inh – dynein cargo transport inhibition. z-score, hits read low. AID 1381. 3617.4 mouse cells, GR-EGFP nuclear translocation imaging; test concentration mostly 20 µM; stimulated with dexamethasone, 1 µM; hits give low values. hit rate 0.47% among 220,000;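 active = plate z-score of nuclear minus cytoplasmic receptor signal below a set negative limit, without overly bright fluorescence or cell loss, cut at about -3.5 in these data, passing the limit was not always enough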;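 also: z-score of nuclear minus cytoplasmic ring GR-EGFP intensity difference per well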
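Buffer or medium: tet-free, stripped-serum medium; reagent: dexamethasone at 1.0 µM final, 30 min; incubation: 48 h induction, 1 h compound, 30 min dex at 37 °C; measured by: formaldehyde fixation, Hoechst nuclear stain, 10x automated fluorescence imaging; read-out: nuclear-to-cytoplasmic GR-EGFP distribution per well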
zVAD death conf – confirmed blocker of zVAD induced death in L929 cells | shares compounds with L929 necroptosis | L929 zVAD-induced necroptosis rescue, ATP luminescence, 24 h | activation (protection from necroptosis), % at 10 µM | hit rate 16% among 760 | AID 463117;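 active = mean protection from necroptosis of at least 50% over duplicate tests; inactive = mean protection below 50%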;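 also: 0% = cells with zVAD alone and 100% = vehicle cells without zVAD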
An asterisk follows results filed as active; i = inactive; · = not tested or not shown; + = active, no number. Hits are enriched below; roughly 1.8% of the tested compounds scored in any of these assays.

SMILES | Autophagy mod | L929 necroptosis | TNF necrop inh | HSV augment | Furin inh | Dynein cargo inh | zVAD death conf
CNc1ncc(C(=O)c2ccc(Br)cc2)s1 | i | 83.2* | 6.1 | i | -9.8 | -0.221 | 1.3
COc1cc(N)ccc1NC(=O)c1cccs1 | i | -0.1 | -2.2 | i | -13.4 | 0.813 | ·
CN1CCN(c2cc(=O)n(C3CCCCC3)c(=O)[nH]2)CC1 | i | -0.8 | 0.3 | i | 4.9 | 2.82 | ·
CCCCCCCCC[n+]1cccc2c3ccccc3ccc21 | i | 14.3 | -20.3 | i | -44.7 | 1.36 | ·
NS(=O)(=O)c1ccc(N/C=C/C(=O)c2ccc(Br)cc2)cc1 | i | 75.9* | -1.4 | i | -22.0 | 0.891 | 15.5
COc1ccc(CC(=O)NC2CCCc3ccccc32)cc1 (stereo not given) | i | -0.2 | 0.6 | i | -9.0 | 1.33 | ·
Cn1nc(C(C)(C)C)cc1NC(=O)Nc1cc(Cl)cc(Cl)c1 | · | 94.0* | 22.1 | i | -7.8 | 0.0779 | 92.6*
O=C(CC1SC2=NCCN2C1=O)Nc1ccc(Br)cc1 (stereo not given) | i | -0.1 | -0.7 | i | -18.7 | 0.0377 | ·
CC(NC(=O)C12CC3CC(CC(C3)C1)C2)C(=O)N/N=C/C1=C(N2CCOCC2)C(=C\c2cccc([N+](=O)[O-])c2)/CC1 (stereo not given) | i | 3.4 | 3.0 | i | 4.4 | 0.0944 | ·
COC(=O)c1ccc(NC(=O)Nc2ccc(OC)cc2)cc1 | i | 83.5* | 4.8 | i | -15.9 | 1.14 | 2.3
c1ccc2c(c1)[nH]c1ccccc12 | · | · | · | i | · | · | ·
CN1CCN(C2=C(Cl)C(=O)N(Cc3ccccc3)C2=O)CC1 | i | -0.2 | -1.0 | i | -18.6 | -2.58 | ·
O=C(Nc1nccs1)c1ccc(S(=O)(=O)N2CCOCC2)cc1 | i | 82.2* | 44.4 | i | -9.1 | -0.00541 | 68.2*
Cc1ccc2c(c1)C(=C(C#N)C#N)C(=O)N2CCN1CCOCC1 | · | 88.5* | 1.2 | i | -15.0 | -3.33 | 1.0
Cc1ccc(Nc2cc(C)nn2-c2nc(C)cc(=O)[nH]2)cc1 | · | 77.7* | 9.2 | i | 8.3 | -0.185 | 52.5*
COc1cc(NC(=O)c2cccs2)ccc1NC(=O)c1cc2ccccc2o1 | i | 78.2* | 1.0 | i | -0.3 | 0.339 | 0.7
Cn1c(=O)cc(SCC(=O)Nc2ccccn2)c2ccccc21 | i | 81.5* | 10.6 | i | -15.0 | 0.0707 | 2.5
O=C(Nc1ccc2c(c1)OCO2)c1noc2c1CCCCC2 | + | 79.8* | 2.2 | i | -24.5 | 1.11 | 7.1
COc1ccccc1CNC(=S)NC1CCCC1 | i | 0.5 | -0.8 | · | -21.9 | -1.29 | ·
Cc1ccc(O)c(N=Cc2sc3ccccc3c2Cl)c1 | i | -0.5 | 0.7 | i | -7.5 | -0.213 | ·
O=C(c1ccc(COc2ccccc2Cl)o1)N1CCN(c2ccccc2)CC1 | i | 1.6 | 1.5 | i | -14.6 | 0.941 | ·
Cn1nc(C(F)(F)F)c(-c2cccc(C(F)(F)F)c2)c1NC(=O)Nc1ccc(F)cc1 | · | -0.7 | 2.3 | i | -5.3 | 2.03 | ·
COc1ccc(S(=O)(=O)N2CCOCC2)cc1NC(=O)CSc1cccc[n+]1[O-] | · | 3.0 | 10.1 | i | -2.8 | 0.454 | ·
CC(=O)Nc1cc(-c2ccc(F)cc2)[nH]n1 | i | 76.4* | -0.7 | i | -4.6 | 1.25 | 30.6
O=C(CCCCn1c(=O)c2ccccc2n(Cc2ccccc2)c1=O)NC1CCN(Cc2ccccc2)CC1 | i | -0.8 | -0.4 | i | -13.5 | 0.746 | ·
Cn1c(N)c(C(=O)N/N=C/c2ccccc2)sc1=S | · | 75.3* | 5.0 | i | -30.3 | 0.149 | 76.2*
CCN(CC)CCCC(C)NC(=O)c1cccc(S(=O)(=O)N2CCc3ccccc32)c1 (stereo not given) | i | 1.0 | 1.2 | i | -26.2 | -1.45 | ·
O=C(CSc1nnc2n1CCCN2C(=S)Nc1ccc(Cl)cc1)c1ccccc1 | i | 93.0* | 96.0* | i | -5.2 | 0.393 | 3.1
Cc1cc(N)n2ncc(-c3ccc(F)cc3)c2n1 | i | 79.4* | -4.2 | i | -18.7 | 0.209 | 42.9
